Source: ChEMBL document CHEMBL1135500, “Highly antibacterial active aminoacyl penicillin conjugates with acylated bis-catecholate siderophores based on secondary diamino acids and related compounds” (2002)
Values after ≈ are worked out from the molar mass of the structure shown.

Columns and labels:
Type in all cases: functional
[1] = test system: Serratia marcescens; test: In vitro antibacterial activity against SG 621 strain of Serratia marcescens
In short: (§1)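 MIC by microbroth dilution in Mueller-Hinton broth following NCCLS guidelines.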

[2] = test system: Escherichia coli; test: In vitro antibacterial activity against ATCC 25922 strain of Escherichia coli; in short: as §1
[3] = test system: Staphylococcus aureus; test: In vitro antibacterial activity against SG 511 strain of Staphylococcus aureus; in short: as §1
[4] = test system: Pseudomonas aeruginosa; test: In vitro antibacterial activity against SG 137 strain of Pseudomonas aeruginosa; in short: as §1
[5] = test system: Klebsiella pneumoniae; test: In vitro antibacterial activity against ATCC 100331 strain of Klebsiella pneumoniae; in short: as §1
[6] = test system: Stenotrophomonas maltophilia; test: In vitro antibacterial activity against GN 12873 strain of Stenotrophomonas maltophilia; in short: as §1
[7] = test system: Pseudomonas aeruginosa; test: In vitro antibacterial activity against ATCC 27853 strain of Pseudomonas aeruginosa; in short: as §1
[8] = test system: Pseudomonas aeruginosa; test: Siderophore activity determined using growth promoting assay in SG137 strain of Pseudomonas aeruginosa under iron limited conditions
In short: (§2)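 Growth promotion under iron limitation. Overnight Nutrient Agar cultures suspended in medium VA to 1 McFarland, then 1.5 mL mixed into 99 mL Al2O3-treated Hall-Ratledge agar (pH 6.8) with trace elements and EDDHA. 5 µL of 2 mM compound applied on 6 mm paper disks. Growth zone around disks measured after 18-20 h at 37 °C.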

[9] = test system: Escherichia coli; test: Siderophore activity determined using growth promoting assay in ATCC 25922 strain of Escherichia coli under iron limited conditions; in short: as §2
[10] = test system: Pseudomonas aeruginosa; test: Siderophore activity determined using growth promoting assay in NCTC-10662 strain of Pseudomonas aeruginosa under iron limited conditions; design: unit not given beside the values; in short: as §2
[11] = test system: Pseudomonas aeruginosa; test: Siderophore activity determined using growth promoting assay in ATCC 27853 strain of Pseudomonas aeruginosa under iron limited conditions; in short: as §2
[12] = test system: Pseudomonas aeruginosa; test: Siderophore activity determined using growth promoting assay in K799/WT strain of Pseudomonas aeruginosa under iron limited conditions; in short: as §2
[13] = test system: Pseudomonas aeruginosa; test: Siderophore activity determined using growth promoting assay in ATCC 9027 strain of Pseudomonas aeruginosa under iron limited conditions; in short: as §2

MIC [1]	MIC [2]	MIC [3]	MIC [4]	MIC [5]	MIC [6]	MIC [7]	SMILES	Activity [8]	Activity [9]	Activity [10]	Activity [11]	Activity [12]	Activity [13]
< 0.005 µg/mL	< 0.005 µg/mL	5 µg/mL (≈ 5.45 µM)	< 0.005 µg/mL	< 0.005 µg/mL	0.005 µg/mL (≈ 0.00545 µM)	0.05 µg/mL (≈ 0.0545 µM)	CC(=O)Oc1cccc(C(=O)NCCCCN(CC(=O)NC(C(=O)NC2C(=O)N3C2SC(C)(C)C3C(=O)O)c2ccccc2)C(=O)c2cccc(OC(C)=O)c2OC(C)=O)c1OC(C)=O (stereo not drawn)	–	–	–	–	–	–
50 µg/mL (≈ 108 µM)	6.25 µg/mL (≈ 13.5 µM)	0.4 µg/mL (≈ 0.867 µM)	6.25 µg/mL (≈ 13.5 µM)	6.25 µg/mL (≈ 13.5 µM)	25 µg/mL (≈ 54.2 µM)	6.25 µg/mL (≈ 13.5 µM)	CC1(C)S[C@@H]2[C@H](NC(=O)[C@H](NC(=O)N3CCNC3=O)c3ccccc3)C(=O)N2[C@H]1C(=O)O [AZLOCILLIN]	–	–	–	–	–	–
0.24 µg/mL (≈ 0.241 µM)	1.56 µg/mL (≈ 1.57 µM)	6.25 µg/mL (≈ 6.29 µM)	0.04 µg/mL (≈ 0.0402 µM)	0.2 µg/mL (≈ 0.201 µM)	< 0.05 µg/mL	0.4 µg/mL (≈ 0.402 µM)	CC(=O)Oc1cccc(C(=O)N(C)CCCN(Cc2ccccc2C(=O)NC(C(=O)NC2C(=O)N3C2SC(C)(C)C3C(=O)O)c2ccccc2)C(=O)c2cccc(OC(C)=O)c2OC(C)=O)c1OC(C)=O (stereo not drawn)	–	–	–	–	–	–
–	100 µg/mL (≈ 108 µM)	25 µg/mL (≈ 27.1 µM)	0.4 µg/mL (≈ 0.433 µM)	3.12 µg/mL (≈ 3.38 µM)	1.56 µg/mL (≈ 1.69 µM)	3.12 µg/mL (≈ 3.38 µM)	CC(=O)Oc1cccc(C(=O)Nc2cc(NC(=O)c3cccc(OC(C)=O)c3OC(C)=O)cc(C(=O)NC(C(=O)NC3C(=O)N4C3SC(C)(C)C4C(=O)O)c3ccccc3)c2)c1OC(C)=O (stereo not drawn)	–	–	–	–	–	–
< 0.005 µg/mL	0.01 µg/mL (≈ 0.0107 µM)	5 µg/mL (≈ 5.35 µM)	0.01 µg/mL (≈ 0.0107 µM)	< 0.005 µg/mL	0.005 µg/mL (≈ 0.00535 µM)	0.16 µg/mL (≈ 0.171 µM)	CC(=O)Oc1cccc(C(=O)NCCCCN(CC(=O)NC(C(=O)NC2C(=O)N3C2SC(C)(C)C3C(=O)O)c2ccc(O)cc2)C(=O)c2cccc(OC(C)=O)c2OC(C)=O)c1OC(C)=O (stereo not drawn)	–	–	–	–	–	–
0.02 µg/mL (≈ 0.0175 µM)	< 0.005 µg/mL	6.25 µg/mL (≈ 5.48 µM)	< 0.005 µg/mL	< 0.005 µg/mL	0.02 µg/mL (≈ 0.0175 µM)	0.05 µg/mL (≈ 0.0439 µM)	COC(=O)Oc1cc(Br)cc(C(=O)N(C)CCCN(CC(=O)NC(C(=O)NC2C(=O)N3C2SC(C)(C)C3C(=O)O)c2ccccc2)C(=O)c2cc(Br)cc(OC(=O)OC)c2OC(=O)OC)c1OC(=O)OC (stereo not drawn)	–	–	–	–	–	–
0.05 µg/mL (≈ 0.0447 µM)	0.02 µg/mL (≈ 0.0179 µM)	3.12 µg/mL (≈ 2.79 µM)	0.05 µg/mL (≈ 0.0447 µM)	< 0.005 µg/mL	0.05 µg/mL (≈ 0.0447 µM)	0.1 µg/mL (≈ 0.0893 µM)	COC(=O)Oc1cc(Cl)c(Cl)c(C(=O)N(C)CCCN(CC(=O)NC(C(=O)NC2C(=O)N3C2SC(C)(C)C3C(=O)O)c2ccccc2)C(=O)c2c(Cl)c(Cl)cc(OC(=O)OC)c2OC(=O)OC)c1OC(=O)OC (stereo not drawn)	–	–	–	–	–	–
–	–	–	–	–	–	–	CC(=O)Oc1cccc(C(=O)N(C)CCCN(Cc2ccccc2C(=O)O)C(=O)c2cccc(OC(C)=O)c2OC(C)=O)c1OC(C)=O	19	21	18	20	17	–
6.25 µg/mL (≈ 6.1 µM)	0.78 µg/mL (≈ 0.762 µM)	1.56 µg/mL (≈ 1.52 µM)	0.2 µg/mL (≈ 0.195 µM)	< 0.05 µg/mL	0.2 µg/mL (≈ 0.195 µM)	6.25 µg/mL (≈ 6.1 µM)	CC(=O)Oc1cccc(C(=O)NCCCCN(Cc2ccc(OCC(=O)NC(C(=O)NC3C(=O)N4C3SC(C)(C)C4C(=O)O)c3ccccc3)cc2)C(=O)c2cccc(OC(C)=O)c2OC(C)=O)c1OC(C)=O (stereo not drawn)	–	–	–	–	–	–
3.12 µg/mL (≈ 3.4 µM)	0.78 µg/mL (≈ 0.85 µM)	0.78 µg/mL (≈ 0.85 µM)	0.2 µg/mL (≈ 0.218 µM)	0.4 µg/mL (≈ 0.436 µM)	50 µg/mL (≈ 54.5 µM)	0.78 µg/mL (≈ 0.85 µM)	CC(=O)Oc1ccc(C(=O)NCCCCN(CC(=O)NC(C(=O)NC2C(=O)N3C2SC(C)(C)C3C(=O)O)c2ccccc2)C(=O)c2ccc(OC(C)=O)c(OC(C)=O)c2)cc1OC(C)=O (stereo not drawn)	–	–	–	–	–	–
–	–	–	–	–	–	–	COC(=O)Oc1cccc2c(=O)n(CC(=O)Nc3cc(NC(=O)Cn4c(=O)oc5c(OC(=O)OC)cccc5c4=O)cc(C(=O)O)c3)c(=O)oc12	20	15	20	15	–	20
0.4 µg/mL (≈ 0.402 µM)	0.4 µg/mL (≈ 0.402 µM)	0.78 µg/mL (≈ 0.785 µM)	0.1 µg/mL (≈ 0.101 µM)	< 0.05 µg/mL	< 0.05 µg/mL	0.2 µg/mL (≈ 0.201 µM)	CC(=O)Oc1cccc(C(=O)NCCCCN(Cc2ccccc2C(=O)NC(C(=O)NC2C(=O)N3C2SC(C)(C)C3C(=O)O)c2ccccc2)C(=O)c2cccc(OC(C)=O)c2OC(C)=O)c1OC(C)=O (stereo not drawn)	–	–	–	–	–	–
0.06 µg/mL (≈ 0.156 µM)	0.04 µg/mL (≈ 0.104 µM)	0.1 µg/mL (≈ 0.261 µM)	0.2 µg/mL (≈ 0.522 µM)	0.04 µg/mL (≈ 0.104 µM)	> 100 µg/mL	0.4 µg/mL (≈ 1.04 µM)	C[C@@H](O)[C@H]1C(=O)N2C(C(=O)O)=C(S[C@@H]3CN[C@H](C(=O)N(C)C)C3)[C@H](C)[C@H]12 [MEROPENEM]	–	–	–	–	–	–

SMILES	MIC [1]	MIC [2]	MIC [3]	MIC [4]	MIC [5]	MIC [6]	MIC [7]	Activity [8]	Activity [9]	Activity [10]	Activity [11]	Activity [12]	Activity [13]
COC(=O)Oc1cccc(C(=O)N(CCCCn2c(=O)oc3c(OC(=O)OC)cccc3c2=O)CC(=O)NC(C(=O)NC2C(=O)N3C2SC(C)(C)C3C(=O)O)c2ccccc2)c1OC(=O)OC (stereo not drawn)	< 0.005 µg/mL	0.01 µg/mL (≈ 0.0105 µM)	2.5 µg/mL (≈ 2.63 µM)	0.04 µg/mL (≈ 0.0421 µM)	< 0.005 µg/mL	0.04 µg/mL (≈ 0.0421 µM)	0.156 µg/mL (≈ 0.164 µM)	–	–	–	–	–	–
